Reference: ChEMBL document CHEMBL3232756, “Synthesis and biological evaluation of N-dehydrodipeptidyl-N,N'-dicyclohexylurea analogs” (Eur J Med Chem, 2014)
In brackets after ≈: the same amount, converted by molar mass.

What was measured:
[1] = system: Escherichia coli; test: Antimicrobial activity against Escherichia coli ESS 2231 at 0.02 ml of 1 mg/ml after 24 hrs by cup plate method; type: functional; details: ESS 2231, 24 h, read-out: DIZ
Procedure, shortened: (§1)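 Cup-plate diffusion on Mueller-Hinton/nutrient agar swab-streaked with suspension, 6 mm cups bored. Each compound at 1 mg/ml in DMSO, 0.02 ml per cup; DMSO as solvent control. Amoxicillin for bacteria and fluconazole for fungi at 200 and 500 respectively as references. Incubation 37 °C for 24 h. Inhibition zone diameter in mm, triplicate, mean ± SD.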

[2] = system: Candida albicans; test: Antimicrobial activity against Candida albicans MTCC 227 at 0.02 ml of 1 mg/ml after 24 hrs by cup plate method; type: functional; details: MTCC 227, 24 h, read-out: DIZ; procedure, shortened: as §1
[3] = system: Brain; test: Antioxidant activity against lipid peroxidation in Wister rat brain homogenates assessed as thiobarbituric acid reactive substance formation after 30 mins by spectrophotometer analysis; type: functional, tissue-based; details: 0.5 h
Procedure, shortened: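 Whole brain minus cerebellum from overnight-fasted rats of either sex, 200–220 g. Homogenized 10% w/v in 0.15 M KCl and spun at 800 rpm for 10 min. Reaction incubated 37 °C for 30 min, then TBA:TCA (1:1) and BHT added, heated 80 °C for 20 min, cooled, centrifuged, A532 read.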

[4] = system: Pseudomonas aeruginosa; test: Antimicrobial activity against Pseudomonas aeruginosa MTCC 1688 at 0.02 ml of 1 mg/ml after 24 hrs by cup plate method; type: functional; details: MTCC 1688, 24 h, read-out: DIZ; procedure, shortened: as §1
[5] = system: Mus musculus; test: Analgesic activity in Swiss albino mouse assessed as inhibition of acetic acid-induced writhing response at 100 mg/kg, po administered 1 hr before acetic acid challenge after 5 mins; type: functional
[6] = Antioxidant activity assessed as trolox equivalents of cupric reducing antioxidant capacity after 30 mins; type: functional
Procedure, shortened: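 Mix of 1 ml CuCl2 (10 mM), 1 ml ethanolic neocuproine (7.5 mM), 1 ml ammonium acetate buffer (pH 7.0, 1 M), 1 ml compound or standard solution and 0.1 ml water, total 4.1 ml. A450 read after 30 min against reagent blank. TEAC = ε test/ε Trolox.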

[7] = system: Bacillus subtilis; test: Antimicrobial activity against Bacillus subtilis MTCC 441 at 0.02 ml of 1 mg/ml after 24 hrs by cup plate method; type: functional; details: MTCC 441, 24 h, read-out: DIZ; procedure, shortened: as §1
[8] = system: Mus musculus; test: Acute toxicity in Swiss albino mouse assessed as gross behavioral changes up to 1500 mg/kg, po; type: organism-based; set-up: dose 1500 mg/kg, route oral; details: in vivo
Procedure, shortened: (§2)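 Swiss albino mice (6–8 weeks, 25–30 g) were dosed orally at 500, 1000 or 1500 mg/kg, following OECD guidelines. Body weight, food and water intake, behavioural patterns and mortality were recorded and compared with a control group.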

[9] = system: Aspergillus niger; test: Antimicrobial activity against Aspergillus niger MTCC 292 at 0.02 ml of 1 mg/ml after 24 hrs by cup plate method; type: functional; details: MTCC 292, 24 h, read-out: DIZ; procedure, shortened: as §1
[10] = system: Rattus norvegicus; test: Antiinflammatory activity in Wister rat assessed as inhibition of carrageenan-induced paw edema at 100 mg/kg, po administered 1 hr before carrageenan challenge measured after 3 hrs by plethysmograph analysis; type: functional
Procedure, shortened: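 Rats of either sex, 150–220 g, food withheld 4 h. Compound or diclofenac sodium 100 mg/kg p.o., or 0.5% sodium CMC at 10 ml/kg as vehicle control, given 1 h before 0.05 ml of 1% carrageenan subplantar into the right hind paw. Paw volume read by water-displacement plethysmograph at 0, 30, 60, 120 and 180 min. % edema inhibition = 100(1−Vt/Vc); n=5, control n=6; ANOVA/Dunnett.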

[11] = system: Staphylococcus aureus; test: Antimicrobial activity against Staphylococcus aureus MTCC 96 at 0.02 ml of 1 mg/ml after 24 hrs by cup plate method; type: functional; details: MTCC 96, 24 h, read-out: DIZ; procedure, shortened: as §1
[12] = system: Radical scavenging activity; test: Antioxidant activity assessed as DPPH radical scavenging activity after 20 to 30 mins; type: functional
Procedure, shortened: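 Test solution (2 ml at 25, 50, 75, 100, 125) mixed with 2 ml ethanolic DPPH, held in the dark at ambient temperature 20–30 min, then A517 read against an ethanol blank. Tocopherol used as standard. % scavenging = (Acontrol−Atest)/Acontrol×100, run in triplicate. IC50 read graphically from the % scavenging versus concentration plot.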

[13] = Antioxidant activity assessed as hydroxyl radical scavenging activity after 15 mins; type: functional
Procedure, shortened: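 Deoxyribose degradation mix: 2-deoxy-2-ribose 2.8 mM, KH2PO4–KOH 20 mM pH 7.4, FeCl3, EDTA, H2O2 1.0 mM, ascorbic acid, plus compound in methanol. Incubated 1 h at 37 °C. A 0.5 ml aliquot taken with 1 ml 2.8% TCA and 1 ml 1% TBA, heated 90 °C for 15 min, cooled, A532 read. % inhibition against blank.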

[14] = system: Mus musculus; test: Acute toxicity in Swiss albino mouse assessed as mortality up to 1500 mg/kg, po; type: organism-based; set-up: dose 1500 mg/kg, route oral; details: in vivo; procedure, shortened: as §2
[15] = Cytotoxicity against brine shrimps larvae assessed as mortality after 24 hrs; type: organism-based; details: artemia, in vivo; read-out: ED50
Procedure, shortened: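 Shrimp eggs were hatched in filtered artificial sea water (38 g sea salt/L) in a divided tank. Larvae were exposed in vials at several concentrations under a lamp, and survivors were counted 24 h later. ED50 and 95% confidence intervals were derived from % larvae surviving by Finney probit analysis.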

Row | SMILES | zone of inhibition at 1000 µg/mL [1] [mm] | zone of inhibition at 1000 µg/mL [2] [mm] | IC50 [3] [µM] | zone of inhibition at 1000 µg/mL [4] [mm] | inhibition in vivo at 100 mg/kg [5] [%] | TEAC (Trolox equivalents) [6] | zone of inhibition at 1000 µg/mL [7] [mm] | Activity [8] | zone of inhibition at 1000 µg/mL [9] [mm] | inhibition in vivo at 100 mg/kg [10] [%] | zone of inhibition at 1000 µg/mL [11] [mm] | IC50 [12] [µM] | IC50 [13] [µM] | Activity [14] | LC50 at 24 h [15] [µg/mL]
1 | CC(C)c1ccc(/C=C(/NC(=O)c2ccccc2)C(=O)NCC(=O)N(C(=O)NC2CCCCC2)C2CCCCC2)cc1 | 18.1 | 13.1 | 60.4 | 17.3 | 47.4 | 1.19 | 18.4 | Non-toxic | 21.2 | 26 | 16.4 | 61 | 60.4 | Non-toxic | –
2 | COc1cc(/C=C(/NC(=O)c2ccccc2)C(=O)NC(CS)C(=O)N(C(=O)NC2CCCCC2)C2CCCCC2)ccc1O (stereo unspecified) | 24.6 | 20.4 | 81.6 | 20.8 | 48 | 3.6 | 20.2 | Non-toxic | 19.3 | 38.4 | 22.1 | – | 92.8 | Non-toxic | –
3 | O=C(NC(CS)C(=O)N(C(=O)NC1CCCCC1)C1CCCCC1)/C(=C\c1ccc(F)cc1)NC(=O)c1ccccc1 (stereo unspecified) | 14.3 | 17.1 | 74.7 | 16.6 | 42 | 3.6 | 14.5 | Non-toxic | 18.2 | 25 | 11.4 | 58.8 | 51 | Non-toxic | –
4 | COc1ccc(/C=C(/NC(=O)c2ccccc2)C(=O)NC(CS)C(=O)N(C(=O)NC2CCCCC2)C2CCCCC2)cc1 (stereo unspecified) | 16.4 | 19.8 | 127 | 17.7 | 36 | 2.91 | 20.1 | Non-toxic | 20.3 | 31.5 | 19.2 | 88.7 | 97.2 | Non-toxic | –
5 | O=C(O)Cc1ccccc1Nc1c(Cl)cccc1Cl [DICLOFENAC SODIUM] | – | – | – | – | – | – | – | – | – | 66.8 | – | – | – | – | –
6 | O=C(NCC(=O)N(C(=O)NC1CCCCC1)C1CCCCC1)/C(=C\c1ccc(F)cc1)NC(=O)c1ccccc1 | 16.5 | 19.2 | 97.2 | 17.6 | 22 | 1.22 | 20.1 | Non-toxic | 20.8 | 20.6 | 19.3 | 88.7 | 88.7 | Non-toxic | –
7 | CC(C)c1ccc(/C=C(/NC(=O)c2ccccc2)C(=O)NC(CS)C(=O)N(C(=O)NC2CCCCC2)C2CCCCC2)cc1 (stereo unspecified) | 11.8 | 12.2 | 92.8 | 15.4 | 58.5 | 2.36 | 15.2 | Non-toxic | 14.4 | 28.2 | 12.9 | 74.7 | 82.2 | Non-toxic | 16.7 (≈ 27 µM)
8 | O=C(NCC(=O)N(C(=O)NC1CCCCC1)C1CCCCC1)/C(=C\c1ccc(Cl)cc1)NC(=O)c1ccccc1 | 16.3 | 12.7 | 96.8 | 9.2 | 27.6 | 0.93 | 13.5 | Non-toxic | 13.5 | 15.2 | 11.8 | 83.7 | 83.7 | Non-toxic | –
9 | O=C(NC(CS)C(=O)N(C(=O)NC1CCCCC1)C1CCCCC1)/C(=C\c1ccccc1)NC(=O)c1ccccc1 (stereo unspecified) | 25.8 | 17.4 | 59.5 | 20.6 | 56.8 | 3.84 | 23.2 | Non-toxic | 18.3 | 43.4 | 24.4 | 44.4 | 64.4 | Non-toxic | 3.53 (≈ 6.12 µM)
10 | CC(=O)Oc1ccccc1C(=O)O [ASPIRIN] | – | – | – | – | 63.1 | – | – | – | – | – | – | – | – | – | –
11 | COc1cc([C@@H]2c3cc4c(cc3[C@H](O)[C@H]3COC(=O)[C@H]23)OCO4)cc(OC)c1OC [PODOFILOX] | – | – | – | – | – | – | – | – | – | – | – | – | – | – | 3.77 (≈ 9.1 µM)
12 | COc1ccc(/C=C(/NC(=O)c2ccccc2)C(=O)NCC(=O)N(C(=O)NC2CCCCC2)C2CCCCC2)cc1 | 15.8 | 19.6 | 108 | 10.3 | 39.6 | 1.24 | 11.3 | Non-toxic | 18.8 | 12 | 14.3 | 92.7 | 92.7 | Non-toxic | –
13 | Cc1ccc(/C=C(/NC(=O)c2ccccc2)C(=O)NC(CS)C(=O)N(C(=O)NC2CCCCC2)C2CCCCC2)cc1 (stereo unspecified) | 22.7 | 14.2 | 113 | 18.4 | 41.2 | 2.36 | 15.8 | Non-toxic | 15.4 | 35.5 | 16.8 | 84 | 66.3 | Non-toxic | –
14 | Cc1ccc(/C=C(/NC(=O)c2ccccc2)C(=O)NCC(=O)N(C(=O)NC2CCCCC2)C2CCCCC2)cc1 | 13.3 | 13.4 | 127 | 17.6 | 48.8 | 1.24 | 13.2 | Non-toxic | 14.5 | 23.9 | 15.5 | 71.9 | 101 | Non-toxic | –
15 | Cc1cc(C(C)(C)C)c(O)c(C(C)(C)C)c1 [BUTYLATED HYDROXYTOLUENE] | – | – | 57.8 | – | – | – | – | – | – | – | – | – | – | – | –
16 | O=C1O[C@H]([C@@H](O)CO)C(O)=C1O [ASCORBIC ACID] | – | – | – | – | – | 2.63 | – | – | – | – | – | – | 49.9 | – | –
